Data as given in ChEMBL document CHEMBL1122343, “2-Benzazepines. 4. [1,2,3]Triazolo[4,5-d][2]benzazepines and dibenzo[c,f][1,2,3]triazolo[3,4-a]azepines: synthesis and evaluation as central nervous system agents” (J Med Chem, 1983).

Tests used:
[1] = Lethal dose tested in mice by oral administration; format: toxicity, organism-based; conditions: mouse, in vivo
[2] = target: GABA-A receptor; anion channel; assay: In vitro inhibition of [3H]diazepam binding to rat GABA-A benzodiazepine receptor; format: protein-complex assay
Mus musculus [3] = assay: Antianxiety activity, by anti-pentylenetetrazole test carried out on 50-54 day old mice (po); format: functional
In short: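 Oral dosing to male CF-1 mice aged 50–54 days, using a modification of the Everett and Richards method. Metrazole was given iv at 70 mg/kg as the convulsant challenge.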

Mus musculus [4] = assay: Antianxiety activity, by rotarod test carried out on 50-54 day old mice (po); format: functional
Mus musculus [5] = assay: Antianxiety activity, by inclined screen procedure carried out on 50-54 day old mice(po); format: functional

| SMILES | LD50 [1] | IC50 [2] | ED50 (Mus musculus [3]) | ED50 (Mus musculus [4]) | ED50 (Mus musculus [5]) |
| --- | --- | --- | --- | --- | --- |
| c1ccc(C2=NCc3n[nH]nc3-c3ccccc32)cc1 | 775 mg/kg | 420 nM | > 100 mg/kg |  |  |
| Clc1ccccc1C1=NCc2n[nH]nc2-c2ccccc21 | 900 mg/kg | 5.2 nM | > 100 mg/kg |  |  |
| Clc1ccc2c(c1)C(c1ccccc1Cl)=NCc1n[nH]nc1-2 | > 1000 mg/kg | 0.76 nM | 2.6 mg/kg | 57 mg/kg | > 400 mg/kg |
| Clc1ccc2c(c1)C(c1ccccc1)=NCc1n[nH]nc1-2 | > 1000 mg/kg | 11 nM | 4.2 mg/kg | 26 mg/kg | > 400 mg/kg |
| Fc1ccccc1C1=NCc2n[nH]nc2-c2ccc(Cl)cc21 | > 1000 mg/kg | 0.76 nM | 2.1 mg/kg | 48 mg/kg | 302 mg/kg |
| CN1C(=O)CN=C(c2ccccc2)c2cc(Cl)ccc21 [DIAZEPAM] |  |  | 1.4 mg/kg | 2.6 mg/kg | 25 mg/kg |
